Columns and labels:
[1] = molecular target: Neuronal acetylcholine receptor subunit alpha-7 (Homo sapiens, UniProt P36544); assay: Agonist activity at alpha7 nAChR (unknown origin) expressed in HEK293 cells assessed as increase in calcium influx by Fluo-4-AM dye based FLIPR assay; type: cell-based
Procedure, shortened: (§1)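 Ca2+-based fluorescence imaging plate reader screen, run as two assays: α7 nAChR agonism and 5-HT3A receptor antagonism. Number of determinations recorded per value.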

Homo sapiens = species on record: Homo sapiens; assay: Selectivity ratio of IC50 for 5-HT3A receptor (unknown origin) to EC50 for alpha7 nAChR (unknown origin) expressed in HEK293 cells; type: cell-based
Procedure, shortened: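 Selectivity ratio calculated as 5-HT3A IC50 (FLIPR Ca2+ antagonist assay) divided by α7 EC50 (FLIPR Ca2+ agonist assay).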

[2] = molecular target: T1, 5-hydroxytryptamine receptor 3A (Homo sapiens, UniProt P46098); assay: Antagonist activity at 5-HT3A receptor (unknown origin) assessed as decrease in calcium influx by Fluo-4-AM dye based FLIPR assay; procedure, shortened: as §1
T1 sequence (P46098 whole entry): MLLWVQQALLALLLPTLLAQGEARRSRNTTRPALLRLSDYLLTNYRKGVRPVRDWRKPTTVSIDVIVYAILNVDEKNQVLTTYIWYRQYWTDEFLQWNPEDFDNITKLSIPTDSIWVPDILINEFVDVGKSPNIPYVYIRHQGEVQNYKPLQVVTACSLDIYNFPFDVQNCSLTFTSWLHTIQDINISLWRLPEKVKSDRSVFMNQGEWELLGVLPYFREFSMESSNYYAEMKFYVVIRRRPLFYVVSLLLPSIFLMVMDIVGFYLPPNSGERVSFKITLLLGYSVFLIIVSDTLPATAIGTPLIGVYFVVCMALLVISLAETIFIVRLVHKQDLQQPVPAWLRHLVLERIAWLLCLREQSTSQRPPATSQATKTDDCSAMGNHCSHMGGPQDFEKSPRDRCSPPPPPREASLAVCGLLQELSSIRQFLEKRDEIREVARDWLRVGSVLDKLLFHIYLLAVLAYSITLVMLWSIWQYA

[3] = molecular target: Neuronal acetylcholine receptor subunit alpha-7 (Rattus norvegicus, UniProt Q05941); assay: Agonist activity at rat alpha7 nAChR expressed in HEK293 cells co-expressing human RIC-3 assessed as area under current curve at holding potential of -90 mV by whole-cell voltage clamp electrophysiology method; type: cell-based
Chain of Neuronal acetylcholine receptor subunit alpha-7 (Rattus norvegicus, UniProt Q05941) (Q05941 whole entry): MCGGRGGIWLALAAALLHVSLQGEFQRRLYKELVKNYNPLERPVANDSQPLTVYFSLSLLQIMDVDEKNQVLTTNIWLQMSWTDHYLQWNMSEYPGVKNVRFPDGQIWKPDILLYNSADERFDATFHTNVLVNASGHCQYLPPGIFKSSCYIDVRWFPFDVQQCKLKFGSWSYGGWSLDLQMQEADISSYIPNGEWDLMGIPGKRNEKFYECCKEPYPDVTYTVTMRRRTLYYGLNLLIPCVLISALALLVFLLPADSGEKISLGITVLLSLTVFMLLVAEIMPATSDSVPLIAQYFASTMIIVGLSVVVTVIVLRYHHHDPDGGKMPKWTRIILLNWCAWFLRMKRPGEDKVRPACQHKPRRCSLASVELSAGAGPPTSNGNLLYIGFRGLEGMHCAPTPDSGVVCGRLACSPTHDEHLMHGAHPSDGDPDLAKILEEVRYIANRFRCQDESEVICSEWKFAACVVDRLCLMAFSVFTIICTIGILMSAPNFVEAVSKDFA
Procedure, shortened: (§2)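 Concentration-response patch-clamp electrophysiology in HEK-293 cells expressing rat α7 nAChR. EC50 is taken from response area. Efficacy is given as Ymax from both area and peak response.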

[4] = molecular target: Neuronal acetylcholine receptor subunit alpha-7 (Rattus norvegicus) (UniProt Q05941); assay: Agonist activity at rat alpha7 nAChR expressed in HEK293 cells co-expressing human RIC-3 assessed as area under current curve at 10 uM at holding potential of -90 mV by whole-cell voltage clamp electrophysiology method relative to acetylcholine; type: cell-based; procedure, shortened: as §2
Chain of Neuronal acetylcholine receptor subunit alpha-7 (Rattus norvegicus) (Q05941 whole entry): as above

[5] = molecular target: Neuronal acetylcholine receptor subunit alpha-7 (Rattus norvegicus) (UniProt Q05941); assay: Agonist activity at rat alpha7 nAChR expressed in HEK293 cells co-expressing human RIC-3 assessed as maximum peak current at 10 uM at holding potential of -90 mV by whole-cell voltage clamp electrophysiology method relative to acetylcholine; type: cell-based; procedure, shortened: as §2
Rattus norvegicus [6] = assay: Effect on beta2-microglobulin gene expression in Wistar rat medial prefrontal cortex at 10 mg/kg, sc after 2 hrs by qPCR method; type: ADME, organism-based; settings: in vivo
Procedure, shortened: (§3)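 Rats dosed sc at 0.3–10 mg/kg, or with vehicle at 2 mL/kg sc. Medial prefrontal cortex was assayed for c-fos and Arc expression, normalized to vehicle, with β2-microglobulin as the endogenous control. Data are mean ± SEM, N = 8. Dunnett's multiple comparison test against vehicle gave adjusted p values.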

Rattus norvegicus [7] = assay: In vivo agonist activity at alpha7 nAChR in Wistar rat assessed as induction of Arc gene expression in medial prefrontal cortex at 10 mg/kg, sc after 2 hrs by qPCR method relative to control; type: functional; procedure, shortened: as §3
Rattus norvegicus [8] = assay: In vivo agonist activity at alpha7 nAChR in Wistar rat assessed as induction of c-fos gene expression in medial prefrontal cortex at 10 mg/kg, sc after 2 hrs by qPCR method relative to control; type: functional; procedure, shortened: as §3
[9] = Drug uptake in Wistar rat brain at 3 mg/kg, sc after 2 hrs; type: ADME, organism-based; settings: read-out: Drug uptake
Rattus norvegicus [10] = assay: In vivo agonist activity at alpha7 nAChR in Wistar rat assessed as induction of Arc gene expression in medial prefrontal cortex at 0.3 mg/kg, sc after 2 hrs by qPCR method relative to control; type: functional
Procedure, shortened: (§4)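 Rats dosed sc (0.3–10 mg/kg; vehicle 2 mL/kg sc) and c-fos and Arc expression measured in medial prefrontal cortex. Values are normalized to vehicle, mean ± SEM, N = 8. Comparison with vehicle by Dunnett's multiple comparison test (adjusted p). β2-microglobulin served as endogenous control. Plasma and brain/plasma levels were sampled at 3 and 10 mg/kg.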

[11] = Drug uptake in Wistar rat brain at 1 mg/kg, sc after 2 hrs; type: ADME, organism-based; settings: read-out: Drug uptake
Rattus norvegicus [12] = assay: Effect on beta2-microglobulin gene expression in Wistar rat medial prefrontal cortex at 0.3 to 10 mg/kg, sc after 2 hrs by qPCR method; type: ADME, organism-based; settings: in vivo; procedure, shortened: as §3
[13] = Ratio of drug uptake in Wistar rat brain to plasma at 1 mg/kg, sc after 2 hrs; type: ADME, organism-based; settings: read-out: BPR
[14] = Plasma concentration in Wistar rat at 0.3 mg/kg, sc after 2 hrs; type: ADME, organism-based
[15] = Drug uptake in Wistar rat brain at 10 mg/kg, sc after 2 hrs; type: ADME, organism-based; settings: read-out: Drug uptake
[16] = molecular target: Neuronal acetylcholine receptor subunit alpha-7 (Rattus norvegicus) (UniProt Q05941); assay: Displacement of [125I]Tyr54-alpha-Bungarotoxin from rat alpha7 nAChR expressed in HEK293 cell membranes co-expressing human RIC-3 after 2 hrs by gamma counting method
[17] = Drug uptake in Wistar rat brain at 0.3 mg/kg, sc after 2 hrs; type: ADME, organism-based; settings: read-out: Drug uptake
[18] = Plasma concentration in Wistar rat at 10 mg/kg, sc after 2 hrs; type: ADME, organism-based
Procedure, shortened: (§5)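 Plasma concentration and brain/plasma ratio measured at 3 and 10 mg/kg sc, in the same rats used for the prefrontal c-fos/Arc expression study.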

Rattus norvegicus [19] = assay: In vivo agonist activity at alpha7 nAChR in Wistar rat assessed as induction of c-fos gene expression in medial prefrontal cortex at 1 mg/kg, sc after 2 hrs by qPCR method relative to control; type: functional; procedure, shortened: as §4
[20] = Plasma concentration in Wistar rat at 1 mg/kg, sc after 2 hrs; type: ADME, organism-based
[21] = Ratio of drug uptake in Wistar rat brain to plasma at 3 mg/kg, sc after 2 hrs; type: ADME, organism-based; settings: read-out: BPR; procedure, shortened: as §5
[22] = Ratio of drug uptake in Wistar rat brain to plasma at 0.3 mg/kg, sc after 2 hrs; type: ADME, organism-based; settings: read-out: BPR
Rattus norvegicus [23] = assay: In vivo agonist activity at alpha7 nAChR in Wistar rat assessed as induction of Arc gene expression in medial prefrontal cortex at 3 mg/kg, sc after 2 hrs by qPCR method relative to control; type: functional; procedure, shortened: as §4
[24] = Ratio of drug uptake in Wistar rat brain to plasma at 10 mg/kg, sc after 2 hrs; type: ADME, organism-based; settings: read-out: BPR; procedure, shortened: as §5
Rattus norvegicus [25] = assay: In vivo agonist activity at alpha7 nAChR in Wistar rat assessed as induction of Arc gene expression in medial prefrontal cortex at 1 mg/kg, sc after 2 hrs by qPCR method relative to control; type: functional; procedure, shortened: as §4
[26] = Plasma concentration in Wistar rat at 3 mg/kg, sc after 2 hrs; type: ADME, organism-based; procedure, shortened: as §5
Rattus norvegicus [27] = assay: In vivo agonist activity at alpha7 nAChR in Wistar rat assessed as induction of c-fos gene expression in medial prefrontal cortex at 3 mg/kg, sc after 2 hrs by qPCR method relative to control; type: functional; procedure, shortened: as §4
Rattus norvegicus [28] = assay: In vivo agonist activity at alpha7 nAChR in Wistar rat assessed as induction of c-fos gene expression in medial prefrontal cortex at 0.3 mg/kg, sc after 2 hrs by qPCR method relative to control; type: functional; procedure, shortened: as §4

Chain of Neuronal acetylcholine receptor subunit alpha-7 (Homo sapiens, UniProt P36544) (P36544 whole entry): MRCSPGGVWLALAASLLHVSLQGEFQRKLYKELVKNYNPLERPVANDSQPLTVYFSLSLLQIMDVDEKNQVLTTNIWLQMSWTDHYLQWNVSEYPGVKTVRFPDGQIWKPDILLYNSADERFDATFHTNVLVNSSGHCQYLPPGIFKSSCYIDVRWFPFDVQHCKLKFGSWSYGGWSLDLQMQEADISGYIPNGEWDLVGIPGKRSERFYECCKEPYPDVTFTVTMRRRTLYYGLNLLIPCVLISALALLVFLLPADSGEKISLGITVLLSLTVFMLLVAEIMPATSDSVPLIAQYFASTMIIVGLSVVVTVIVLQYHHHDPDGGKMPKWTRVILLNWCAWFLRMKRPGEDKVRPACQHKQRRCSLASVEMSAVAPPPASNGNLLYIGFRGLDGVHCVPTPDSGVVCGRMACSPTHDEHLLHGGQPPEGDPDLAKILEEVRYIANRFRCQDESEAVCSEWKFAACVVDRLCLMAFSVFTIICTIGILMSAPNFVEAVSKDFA

c1cn(-c2cc(NC3=NCC4(CN5CCC4CC5)N3)ncn2)cn1 (racemic)
EC50 [1]: 140 nM
Ratio IC50/EC50 (Homo sapiens): 460
IC50 [2]: 6400 nM

Clc1ccc2c(NC3=NCC4(CN5CCC4CC5)N3)ncnn12 (configuration not stated)
EC50 [1]: 62 nM
Ratio IC50/EC50 (Homo sapiens): 610
IC50 [2]: 38000 nM

c1ccc2c(NC3=NCC4(CN5CCC4CC5)N3)ncnc2c1 (racemic)
EC50 [1]: 530 nM
Ratio IC50/EC50 (Homo sapiens): 27
IC50 [2]: 14500 nM

Clc1ccc2nc(NC3=NCC4(CN5CCC4CC5)N3)sc2c1 (racemic)
EC50 [3]: 1200 nM
Emax [4]: 33%
EC50 [1]: 150 nM
Emax [5]: 5%
Ratio IC50/EC50 (Homo sapiens): 120
IC50 [2]: 18000 nM

O=C(Oc1ccc(Br)cc1)N1CCN2CCC1CC2 [SSR180711]
Activity (Rattus norvegicus [6]): Non-Toxic
fold change (FC) (Rattus norvegicus [7]): 3.9
fold change (FC) (Rattus norvegicus [8]): 2.4

Clc1cnc(NC2=NCC3(CN4CCC3CC4)N2)cn1 (racemic)
EC50 [1]: 990 nM
Ratio IC50/EC50 (Homo sapiens): 5.7
IC50 [2]: 5600 nM

Cc1ccc2nc(NC3=NCC4(CN5CCC4CC5)N3)oc2c1 (racemic)
EC50 [3]: 500 nM
Emax [4]: 58%
EC50 [1]: 35 nM
Emax [5]: 16%
Ratio IC50/EC50 (Homo sapiens): 210 to 250
IC50 [2]: 7400 nM

COc1ccc2nc(NC3=NCC4(CN5CCC4CC5)N3)sc2c1 (racemic)
EC50 [1]: 880 nM
Ratio IC50/EC50 (Homo sapiens): 36
IC50 [2]: 32000 nM

Clc1cnc(NC2=NCC3(CN4CCC3CC4)N2)nc1 (racemic)
EC50 [3]: 1100 nM
Emax [4]: 44%
EC50 [1]: 290 nM
Emax [5]: 11%
Ratio IC50/EC50 (Homo sapiens): 2.1
IC50 [2]: 620 nM

c1ccc2nc(NC3=NCC4(CN5CCC4CC5)N3)cnc2c1 (racemic)
EC50 [1]: 490 nM
Ratio IC50/EC50 (Homo sapiens): 2.9
IC50 [2]: 1400 nM

Clc1ccc2nc(NC3=NCC4(CN5CCC4CC5)N3)sc2n1 (racemic)
EC50 [1]: 56 nM
Ratio IC50/EC50 (Homo sapiens): 570
IC50 [2]: 32000 nM

Clc1ccc(NC2=NCC3(CN4CCC3CC4)N2)nc1 (racemic)
EC50 [1]: 1200 nM
Ratio IC50/EC50 (Homo sapiens): 0.72
IC50 [2]: 860 nM

COc1cc(NC2=NCC3(CN4CCC3CC4)N2)ncn1 (racemic)
EC50 [1]: 1300 nM
Ratio IC50/EC50 (Homo sapiens): > 77
IC50 [2]: > 100000 nM

CN1C(Nc2nc3ccc(Cl)nc3s2)=NCC12CN1CCC2CC1 (racemic)
EC50 [1]: 550 nM
Ratio IC50/EC50 (Homo sapiens): 24
IC50 [2]: 13000 nM

COc1ccc2sc(NC3=NCC4(CN5CCC4CC5)N3)nc2c1 (racemic)
EC50 [1]: 750 nM
Ratio IC50/EC50 (Homo sapiens): 0.068
IC50 [2]: 51 nM

CN1C(Nc2nc3ccccc3s2)=NCC12CN1CCC2CC1 (configuration not stated)
EC50 [3]: 1200 nM
Emax [4]: 67%
EC50 [1]: 170 nM
Emax [5]: 25%
Ratio IC50/EC50 (Homo sapiens): 0.25
IC50 [2]: 43 nM

Clc1cccc2sc(NC3=NCC4(CN5CCC4CC5)N3)nc12 (racemic)
EC50 [1]: 120 nM
Ratio IC50/EC50 (Homo sapiens): 0.32
IC50 [2]: 38 nM

c1ccc2sc(NC3=NCC4(CN5CCC4CC5)N3)nc2c1 (configuration not stated)
concentration at 2 h [9]: 524 nM
fold change (FC) (Rattus norvegicus [10]): 1.2
EC50 [3]: 200 nM
fold change (FC) (Rattus norvegicus [7]): 2.7
concentration at 2 h [11]: 184 nM
Activity (Rattus norvegicus [12]): Non-Toxic
Kp at 2 h [13]: 4.3
concentration at 2 h [14]: 12 nM
concentration at 2 h [15]: 1920 nM
Emax [4]: 78%
INH [16]: 240 nM
concentration at 2 h [17]: 58 nM
fold change (FC) (Rattus norvegicus [8]): 1.9
concentration at 2 h [18]: 460 to 463 nM
fold change (FC) (Rattus norvegicus [19]): 1.1
EC50 [1]: 26 nM
concentration at 2 h [20]: 43 nM
Kp at 2 h [21]: 4
Emax [5]: 29%
Kp at 2 h [22]: 4.8
fold change (FC) (Rattus norvegicus [23]): 1.5
Kp at 2 h [24]: 4.1
fold change (FC) (Rattus norvegicus [25]): 1
concentration at 2 h [26]: 130 to 131 nM
fold change (FC) (Rattus norvegicus [27]): 1.7
Ratio IC50/EC50 (Homo sapiens): 1
fold change (FC) (Rattus norvegicus [28]): 1.5
IC50 [2]: 26 nM

c1ccc2oc(NC3=NCC4(CN5CCC4CC5)N3)nc2c1 (racemic)
EC50 [1]: 53 nM
Ratio IC50/EC50 (Homo sapiens): 0.49
IC50 [2]: 26 nM

CCN1C(Nc2nc3ccc(OC)cc3s2)=NCC12CN1CCC2CC1 (racemic)
EC50 [1]: > 10000 nM
Ratio IC50/EC50 (Homo sapiens): > 1
IC50 [2]: > 12000 nM
